# Source: PubChem BioAssay
# RGS4 inh: human RGS4 inhibition; P49798; HEK293 M3R/RGS4 inducible, Fluo-4 calcium flux; active compounds read high; triggered by carbachol at its EC20; B-score at 10 µM; 310,000 compounds, 0.45% hits; AID 463165;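 active means B-score, a plate-corrected calcium signal, over three deviations above library mean, with baseline fluorescence within five deviations of library mean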;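 further: RGS4 expression induced by doxycycline in cells with stable M3 receptor; B-score is computed from the integrated fluorescence ratio over baseline after carbachol; higher B-score means a larger calcium signal and so more RGS4 inhibition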
# Target sequence (P49798 whole entry, looked up): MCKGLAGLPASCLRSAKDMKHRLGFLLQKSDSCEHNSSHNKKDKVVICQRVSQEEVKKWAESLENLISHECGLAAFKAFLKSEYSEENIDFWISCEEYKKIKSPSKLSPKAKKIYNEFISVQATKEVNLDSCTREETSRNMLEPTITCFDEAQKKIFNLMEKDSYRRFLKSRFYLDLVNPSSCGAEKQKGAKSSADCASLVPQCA
# RGS4 act: RGS4 potentiation or activation. 310,000 compounds, 0.92% hits. HEK293 M3R/inducible RGS4, carbachol calcium flux Fluo4; active compounds read low. B-score at 10 µM;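 active means B-score of the integrated calcium signal more than 4 SD below the library mean, with starting fluorescence not abnormally high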;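 further: negative B-score means reduced calcium response which marks RGS4 activation or potentiation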
#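 Assay system: HEK293 FlpIn-TREx cells, stable M3R, doxycycline-inducible RGS4 / Probe or stimulus: carbachol, ECmax concentration / Times: overnight RGS4 induction, 30 min dye load 37 °C, 20 min compound RT / Signal: kinetic calcium fluorescence imaging with Fluo4-AM dye, 2 µM / Measure: Agonist-evoked peak-minus-minimum fluorescence over baseline, integrated ratio, B score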
# PHOSPHO1 block: blocks human PHOSPHO1 phosphatase activity; Q8TCT1; recombinant PHOSPHO1, absorbance phosphatase assay; inhibition, % at 13.3 µM; 290,000 compounds, 1.1% hits; AID 1565; in the data active means inhibition above about 60%
# MrgX1 allo act: human MrgX1 positive allosteric modulation, primary screen. Q96LB2. MrgX1-HEK293, Fluo-4 calcium flux, FDSS; active compounds read high. B-score at 10 µM. AID 588675. 310,000 compounds, 0.63% hits;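 active means plate-corrected calcium response at least 3 library SD above typical, normal starting fluorescence, not activating the receptor alone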;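 further: compound read alongside a low EC10 to EC30 dose of BAM8-22 agonist; peak minus trough fluorescence over baseline measured at the second addition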
# Target sequence (Q96LB2 whole entry, looked up): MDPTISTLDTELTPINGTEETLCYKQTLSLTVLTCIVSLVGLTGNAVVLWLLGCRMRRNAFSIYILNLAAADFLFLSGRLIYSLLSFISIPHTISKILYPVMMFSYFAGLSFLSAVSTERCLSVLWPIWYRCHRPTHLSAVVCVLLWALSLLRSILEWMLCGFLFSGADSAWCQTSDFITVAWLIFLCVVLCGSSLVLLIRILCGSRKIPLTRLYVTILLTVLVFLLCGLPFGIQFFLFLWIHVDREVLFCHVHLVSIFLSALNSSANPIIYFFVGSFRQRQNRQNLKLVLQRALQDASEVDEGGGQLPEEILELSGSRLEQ
# MrgX1 antagonist: antagonists of human MrgX1 receptor | Q96LB2 | MRGX1-HEK293 calcium flux, Fluo-4, BAM8-22 antagonism; active compounds read low | B-score at 10 µM | 310,000 compounds, 1.3% hits;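 active means calcium-response B-score plate-corrected more than 3 library SD below zero, starting fluorescence within 5 deviations, no agonist response on first addition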;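 further: peak minus trough fluorescence over baseline after final BAM8-22 challenge near maximal dose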
# MrgX1 agonist: human MrgX1 receptor agonism, primary screen | Q96LB2 | MrgX1-HEK293 cells, Fluo-4 calcium fluorescence, agonist mode; active compounds read high | B-score at 10 µM | 310,000 compounds, 0.44% hits | AID 588627;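 active means calcium response B-score plate-corrected fluorescence ratio at least 3 library SD, with starting fluorescence B-score inside 5 SD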
#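 System: HEK293 cells stably expressing human MrgX1 receptor; Dosing: test compound in the initial addition of three; Schedule: overnight plating, then 30 min 37 °C plus 30 min room-temperature dye loading; Detection: kinetic calcium dye fluorescence, Fluo-4 NW; Controls: per-plate positive and negative controls for Z′ factor.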
# MrgX1 ant reconf: confirmation of human MrgX1 receptor antagonists | shares compounds with MrgX1 antagonist | MrgX1-HEK293, BAM8-22 calcium flux, Fluo-4; active compounds read low | remaining BAM8-22 calcium response % of control (active compounds read low), % at 10 µM | 2,300 compounds, 19% hits;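 active means remaining agonist calcium response no higher than 100% minus 3 SD of agonist-only control wells, with starting fluorescence near control levels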;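 further: agonist BAM8-22 given at a near maximal EC90 to ECmax level; peak minus minimum fluorescence divided by baseline after agonist addition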
# HEK293 Ca flux: activity in parental HEK293 cells lacking MrgX1. fluorescence ratio F(max-min)/F0 at 10 µM. Fluo-4 calcium fluorescence, FDSS. shares compounds with MrgX1 antagonist. 4,000 compounds, 2% hits;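 active means duplicate-averaged calcium fluorescence ratio at least three times the standard deviation of buffer wells, a nonspecific response in parental cells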
# HEK293 Ca counter: counter-screen for MrgX1 allosteric activators: effect in parental HEK293 cells; AID 624114; parental HEK293 calcium flux, Fluo-4 fluorescence ratio; active compounds read high; fluorescence ratio F(max-min)/F0 at 10 µM; 4,000 compounds, 0.4% hits; shares compounds with MrgX1 antagonist;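 active means calcium fluorescence ratio, averaged over duplicates, at least 3 SD of the buffer-well ratio, meaning a nonspecific response in receptor-free cells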;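 further: untransfected parental HEK293 lacking MrgX1 used as counterscreen for MrgX1 allosteric activators; fluorescence change taken during the second addition on a kinetic imager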
# HEK293 Ca cntr2: counter-screen for MrgX1 activators: effect in parental HEK293 cells; shares compounds with MrgX1 antagonist; Fluo-4 calcium fluorescence (FDSS); active compounds read high; fluorescence ratio F(max-min)/F0 at 10 µM; 4,000 compounds, 8.7% hits;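 active means calcium fluorescence ratio at least three times the spread of buffer wells, meaning a non-specific response in parental cells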
# * = called active by the depositor; i = inactive; / = no result given. In the library only some 4.5% were active in any assay of this set; here they are far more common.
SMILES,RGS4 inh,RGS4 act,PHOSPHO1 block,MrgX1 allo act,MrgX1 antagonist,MrgX1 agonist,MrgX1 ant reconf,HEK293 Ca flux,HEK293 Ca counter,HEK293 Ca cntr2
CC(=O)Nc1ccc2c(c1)CCCC2=O,i,i,32,i,-4.6*,i,77%*,i,i,i
CN(CC(=O)Nc1ccc(F)c(F)c1)S(=O)(=O)c1cccc2nsnc12,i,i,12,i,-10*,i,i,i,i,i
CCc1ccc(C(=O)COC(=O)c2cccnc2Cl)cc1,i,i,40,i,i,i,/,/,/,/
CC(C)OC(=O)CSc1nc2c(c(C3CC=CCC3)c1C#N)CCC2 (stereo not drawn),i,i,2,i,-6.2*,i,i,i,i,i
O=C(Nc1ccc(N2CCN(Cc3ccccc3)CC2)cc1)c1ccco1,i,i,-36,i,i,i,/,/,/,/
Nc1c(-c2cccc(Cl)c2)cnc2c(-c3ccccc3)cnn12,i,i,33,i,i,i,/,/,/,/
O=C(Nc1ccnc(-c2cccnc2)n1)c1cccs1,i,i,34,i,i,i,/,/,/,/
C=CCNC(=O)c1ccc(-n2cccc2)cc1,i,i,11,i,-8*,i,i,i,i,i
CN(C)c1ccc(C(=O)Nc2cc(C(F)(F)F)ccc2-n2cncn2)cc1,i,i,-9,i,-11*,i,i,i,i,i
CCCOC(=O)C1=C(C)NC2=C(C(=O)C(C(=O)OC)C(C)C2)C1c1ccc(N(CC)CC)cc1 (stereo not drawn),i,i,-6,i,-7.8*,i,i,i,i,i
COc1cc(OC)cc(C(=O)NC2CC3CCC(C2)N3Cc2ccco2)c1 (stereo not drawn),i,i,12,/,/,/,/,/,/,/
CC1=C[C@@H](C)[C@@H](c2ccccc2)OC1=O,i,i,/,i,i,i,/,/,/,/
Nc1nnc(CC(=O)N/N=C/c2ccc(-c3cccc(C(=O)O)c3)o2)s1,i,i,23,i,i,i,/,/,/,/
CCO[C@@H]1OC(C(=O)Nc2ccccc2)=C[C@H](c2ccc(Br)cc2)[C@H]1CCCO,i,i,20,i,-10*,i,i,i,i,i
COc1ccc(NC(=O)CNc2ccc(C#N)cc2)cc1,i,i,-11,i,i,i,/,/,/,/
CCc1cccc(C)c1NC(=O)CN1CCN(S(=O)(=O)c2ccc(C(C)(C)C)cc2)CC1,i,i,/,i,i,i,/,/,/,/
Nc1ccc(C(CC(=O)O)n2cccc2)cc1 (stereo not drawn),i,i,-26,i,i,i,/,/,/,/
COc1cccc(OC)c1C(=O)N1CCN(Cc2ccccc2C)CC1,i,i,18,i,-4.6*,i,i,i,i,i
CCCSc1nnc(CNC(=O)C23CC4CC(CC(C4)C2)C3)n1Cc1ccccc1,i,i,-17,i,i,i,/,/,/,/
COc1ccc(S(=O)(=O)N2CCC3(CC2)OCCN3S(=O)(=O)c2cccs2)cc1OC,i,i,/,i,i,i,/,/,/,/
Cn1nccc1C(=O)N1CCc2c([nH]c3ccccc23)C1c1ccc(F)cc1 (stereo not drawn),i,i,20,i,-7.3*,i,i,i,i,i
COc1cc(-c2[nH]ncc2CN(C)Cc2cc(C)[nH]n2)cc(OC)c1OC,i,i,6,i,i,i,/,/,/,/
N#Cc1c(-c2ccccc2)cc(C2CC2)nc1N,i,i,-1,i,i,i,/,/,/,/
CN1/C(=C\C(=O)CSc2nnc(NCc3ccccc3)s2)C(C)(C)c2ccccc21,i,i,0,i,i,i,/,/,/,/
CC(C)(C)N1CC(C(=O)Nc2ccc(S(=O)(=O)N3CCCCC3)cc2)CC1=O (stereo not drawn),i,i,/,i,i,i,/,/,/,/
SMILES,RGS4 inh,RGS4 act,PHOSPHO1 block,MrgX1 allo act,MrgX1 antagonist,MrgX1 agonist,MrgX1 ant reconf,HEK293 Ca flux,HEK293 Ca counter,HEK293 Ca cntr2
O=C(NCc1ccccc1)c1ccccc1NC(=O)C1CCCCC1,i,i,58,i,i,i,/,/,/,/
COc1cccc2cc(C(=O)C3=C(O)C(=O)N(c4cc(C)on4)C3c3cccs3)oc12 (stereo not drawn),i,i,34,i,-5.1*,i,i,i,i,i
Cc1ccc(N2C(=O)N(CC(=O)Nc3ccc(C)cc3Cl)C(=O)C2C)cc1 (stereo not drawn),i,i,/,i,-10*,i,77%*,i,i,i
CCCN1CCN(S(=O)(=O)c2ccc(-c3cc(C)no3)s2)CC1,i,i,-21,i,i,i,/,/,/,/
CC(C)c1ccc(NC(=O)C2CC(=O)N(C(C)C)C2)cc1 (stereo not drawn),i,i,14,i,-9*,i,i,i,i,i
CCOC(=O)CCNCc1ccc(F)cc1,i,i,12,i,i,i,/,/,/,/
COc1ccc(-c2nc(/C=C3\C(C)=Nc4ccccc43)c(O)o2)cc1,i,i,-14,i,-4.8*,i,59%*,i,i,i
CCOc1ccc(NC(=O)CN2CCN(c3ccc(F)cc3)CC2)cc1,i,i,34,i,-5.5*,i,i,i,i,i
Cc1ccc(S(=O)(=O)N(C)C)cc1NC(=S)NC(=O)C12CC3CC(CC(C3)C1)C2,i,i,-19,i,-6.6*,i,i,i,i,i
COc1ccc(C)cc1NC(=O)CN(C)S(=O)(=O)c1ccc2c(c1)CC(C)N2C(C)=O (stereo not drawn),i,i,18,i,i,i,/,/,/,/
CCOc1ccc(C(C)=O)cc1CSc1nc2nc(C)cc(C)n2n1,i,i,21,i,-5.7*,i,69%*,i,i,i
Cc1c(O)ccc2c(CC(=O)N[C@@H](Cc3ccccc3)C(=O)O)cc(=O)oc12,i,i,/,i,-4.9*,i,84%*,i,i,i
